In ChEMBL document CHEMBL5244249, “Discovery of tofacitinib derivatives as orally active antitumor agents based on the scaffold hybridization strategy” (Eur J Med Chem, 2020):
Activity calls are given as the source filed them. The calls are words filed in the database; no cut-off is given here.

Legend:
BGC-823 = test: Antiproliferative activity against human BGC-823 cells assessed as inhibition of cell growth incubated for 72 hrs by MTT assay; assay type: functional, cell-based; conditions: BGC-823, 72 h
Outline: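 Antiproliferative screen in gastric cancer lines MGC-803, HGC-27 and BGC-823 by MTT assay; IC50 reported as mean ± SD.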

[1] = Cytotoxicity against human GES1 cells assessed as inhibition of cell growth incubated for 72 hrs by MTT assay; assay type: toxicity, cell-based
MGC-803 = test: Induction of apoptosis in human MGC-803 cells assessed as increase in Bax protein expression at 5 to 10 uM incubated for 24 hrs by Western blot analysis; assay type: functional, cell-based; conditions: dose 5-10 µM
Outline: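 After 24 h exposure of MGC-803 cells, Bcl-2, Mcl-1, Bax and cytochrome c release assessed by Western blot with band quantitation; mean ± SD from three independent experiments.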

IC50 (BGC-823): 23.3 µM
SMILES: Cc1cc(N2CC[C@@H](C)[C@@H](N(C)c3ncnc4[nH]ccc34)C2)n2nc(SCc3ccc(C(F)(F)F)cc3)nc2n1
IC50 at 72 h [1]: 17.3 µM
Activity (MGC-803): Active
